Laboratory results: ChEMBL document CHEMBL3286357, “Design, synthesis and pharmacological evaluation of novel substituted quinoline-2-carboxamide derivatives as human dihydroorotate dehydrogenase (hDHODH) inhibitors and anticancer agents” (Eur J Med Chem, 2014)

Legend:
A-375 [1] = assay: Antiproliferative activity against human A375 cells at 0.41 ug/ml for 24 hrs by MTT assay; assay type: functional; settings: A-375, 24 h
In short: (§1)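 HEP-3B or A-375 cells were grown in DMEM with 10% FBS, 5% HBSS, penicillin, streptomycin and amphotericin B at 37 C and 5% CO2. Cells were seeded at 2 × 10^4 per well and preincubated for 24 h. They were then exposed to ten 1:3 serial dilutions from a top concentration of 100, made from 2% DMSO stocks. MTT was added for 3 h, formazan was dissolved in DMSO, and A550 was read. Wells were run in triplicate across three independent experiments. IC50 came from dose-response curves.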

A-375 [2] = assay: Antiproliferative activity against human A375 cells at 3.7 ug/ml for 24 hrs by MTT assay; assay type: functional; settings: A-375, 24 h; in short: as §1
A-375 [3] = assay: Antiproliferative activity against human A375 cells at 33.33 ug/ml for 24 hrs by MTT assay; assay type: functional; settings: A-375, 24 h; in short: as §1
[4] = Antiproliferative activity against human Hep3B cells at 100 ug/ml for 24 hrs by MTT assay; assay type: functional, Hep 3B2; in short: as §1
A-375 [5] = assay: Antiproliferative activity against human A375 cells at 0.01 ug/ml for 24 hrs by MTT assay; assay type: functional; settings: A-375, 24 h; in short: as §1
[6] = Antiproliferative activity against human Hep3B cells at 0.14 ug/ml for 24 hrs by MTT assay; assay type: functional, Hep 3B2; in short: as §1
[7] = Antiproliferative activity against human Hep3B cells at 1.23 ug/ml for 24 hrs by MTT assay; assay type: functional, Hep 3B2; in short: as §1
A-375 [8] = assay: Antiproliferative activity against human A375 cells at 0.05 ug/ml for 24 hrs by MTT assay; assay type: functional; settings: A-375, 24 h; in short: as §1
A-375 [9] = assay: Antiproliferative activity against human A375 cells at 1.23 ug/ml for 24 hrs by MTT assay; assay type: functional; settings: A-375, 24 h; in short: as §1
A-375 [10] = assay: Antiproliferative activity against human A375 cells at 0.14 ug/ml for 24 hrs by MTT assay; assay type: functional; settings: A-375, 24 h; in short: as §1
[11] = Antiproliferative activity against human Hep3B cells at 0.41 ug/ml for 24 hrs by MTT assay; assay type: functional, Hep 3B2; in short: as §1
[12] = Retention time of compound by HPLC analysis; assay type: physicochemical
A-375 (human melanoma) = assay: Antiproliferative activity against human A375 cells for 24 hrs by MTT assay; settings: A-375, 24 h
[13] = molecular target: Dihydroorotate dehydrogenase (quinone), mitochondrial (Homo sapiens, UniProt Q02127); assay: Inhibition of recombinant human DHODH activity after 20 mins by DCIP dye based colorimetric analysis in presence of 1 mM L-dihydroorotate and 0.1 mM CqD
Chain of Dihydroorotate dehydrogenase (quinone), mitochondrial (Q02127 whole entry): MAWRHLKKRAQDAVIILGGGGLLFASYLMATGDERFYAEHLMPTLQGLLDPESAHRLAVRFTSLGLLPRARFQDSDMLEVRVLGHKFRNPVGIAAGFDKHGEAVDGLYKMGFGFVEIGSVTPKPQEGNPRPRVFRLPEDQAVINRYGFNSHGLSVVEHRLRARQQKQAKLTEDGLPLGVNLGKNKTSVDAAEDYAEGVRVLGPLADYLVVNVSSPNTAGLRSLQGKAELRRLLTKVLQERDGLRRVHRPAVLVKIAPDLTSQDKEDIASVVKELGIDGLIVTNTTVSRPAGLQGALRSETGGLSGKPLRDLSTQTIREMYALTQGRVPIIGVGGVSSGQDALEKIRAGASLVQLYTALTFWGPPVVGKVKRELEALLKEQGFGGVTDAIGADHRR

A-375 [14] = assay: Antiproliferative activity against human A375 cells at 11.11 ug/ml for 24 hrs by MTT assay; assay type: functional; settings: A-375, 24 h; in short: as §1
[15] = Antiproliferative activity against human Hep3B cells at 3.7 ug/ml for 24 hrs by MTT assay; assay type: functional, Hep 3B2; in short: as §1
[16] = Antiproliferative activity against human Hep3B cells at 0.05 ug/ml for 24 hrs by MTT assay; assay type: functional, Hep 3B2; in short: as §1
[17] = Antiproliferative activity against human Hep3B cells at 11.11 ug/ml for 24 hrs by MTT assay; assay type: functional, Hep 3B2; in short: as §1
[18] = Antiproliferative activity against human Hep3B cells at 33.33 ug/ml for 24 hrs by MTT assay; assay type: functional, Hep 3B2; in short: as §1
[19] = Antiproliferative activity against human Hep3B cells at 0.02 ug/ml for 24 hrs by MTT assay; assay type: functional, Hep 3B2; in short: as §1
A-375 [20] = assay: Antiproliferative activity against human A375 cells at 100 ug/ml for 24 hrs by MTT assay; assay type: functional; settings: A-375, 24 h; in short: as §1
A-375 [21] = assay: Antiproliferative activity against human A375 cells at 0.02 ug/ml for 24 hrs by MTT assay; assay type: functional; settings: A-375, 24 h; in short: as §1
[22] = Antiproliferative activity against human Hep3B cells at 0.01 ug/ml for 24 hrs by MTT assay; assay type: functional, Hep 3B2; in short: as §1
HEP-3B (human hepatoma) = assay: Antiproliferative activity against human Hep3B cells for 24 hrs by MTT assay

Work on `Cc1c(C(=O)Nc2c(F)cc(-c3cccc(F)c3)cc2F)nc2ccc(C(F)(F)F)cc2c1C(=O)O` yielded an inhibition at 0.41 µg/mL (A-375 [1]) of 7.82%, an inhibition at 3.7 µg/mL (A-375 [2]) of 27.8% and an inhibition at 33.33 µg/mL (A-375 [3]) of 51%. For the same compound, the inhibition at 100 µg/mL [4] was 72.3%, the inhibition at 0.01 µg/mL (A-375 [5]) was 0.12% and the inhibition at 0.14 µg/mL [6] was 2.13%. It also gave an inhibition at 1.23 µg/mL [7] of 17.2%, an inhibition at 0.05 µg/mL (A-375 [8]) of 1.04% and an inhibition at 1.23 µg/mL (A-375 [9]) of 18.3%. For the same compound, the inhibition at 0.14 µg/mL (A-375 [10]) was 2.56%, the inhibition at 0.41 µg/mL [11] was 6.42% and the Retention_time [12] was 6.8 min. It also gave an IC50 (A-375 (human melanoma)) of 7.57 µM, an IC50 [13] of 3.44 µM and an inhibition at 11.11 µg/mL (A-375 [14]) of 45.4%. For the same compound, the inhibition at 3.7 µg/mL [15] was 21.3%, the inhibition at 0.05 µg/mL [16] was 1.68% and the inhibition at 11.11 µg/mL [17] was 31.2%. For the same compound, the inhibition at 33.33 µg/mL [18] was 43.3%, the inhibition at 0.02 µg/mL [19] was 1.15% and the inhibition at 100 µg/mL (A-375 [20]) was 61.3%. The inhibition at 0.02 µg/mL (A-375 [21]) was 0.37%, the inhibition at 0.01 µg/mL [22] was 0.2% and the IC50 (HEP-3B (human hepatoma)) was 42.8 µM.
